Data taken from ChEMBL document CHEMBL3259666, “Discovery of a neuroprotective chemical, (S)-N-(3-(3,6-dibromo-9H-carbazol-9-yl)-2-fluoropropyl)-6-methoxypyridin-2-amine [(-)-P7C3-S243], with improved druglike properties” (J Med Chem, 2014).
Activity calls are given as the source filed them. The rule behind the calls is not given here.

Tested on: Mus musculus
Assay: Neuroprotective activity in wild type C57BL/J6 mouse assessed as survival of newborn hippocampal neurons at 10 uM, icv administered for 7 days by BrdU staining-based immunohistochemical analysis relative to vehicle-treated control
Type: functional, organism-based
In short: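 Adult (12 week old) C57BL/J6 mice, environmentally deprived; compound infused via osmotic minipump into left lateral ventricle at 0.5 μL/h for 7 days. BrdU IP 50 mg kg–1 day–1 for 6 days during infusion; perfusion 24 h after last BrdU. BrdU+ cells in SGZ/dentate gyrus of contralateral hemisphere counted in every fifth 40 μm section, normalized to dentate gyrus volume; mean ± SEM.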

OC(CNc1ccccc1)Cn1c2ccc(Br)cc2c2cc(Br)ccc21 (configuration not stated)
Activity: Active

COc1cccc(NCC(O)Cn2c3ccc(Br)cc3c3cc(Br)ccc32)n1 (configuration not stated)
Activity: Active
